Measured values reported in ChEMBL document CHEMBL4382221, “First-in-class DAPK1/CSF1R dual inhibitors: Discovery of 3,5-dimethoxy-N-(4-(4-methoxyphenoxy)-2-((6-morpholinopyridin-3-yl)amino)pyrimidin-5-yl)benzamide as a potential anti-tauopathies agent” (Eur J Med Chem, 2019).
The source made the active and inactive calls. The calls are words filed in the database; no cut-off is given here.

Columns and labels:
[1] = target: T1, Macrophage colony-stimulating factor 1 receptor (Homo sapiens, UniProt P07333); assay: Inhibition of human CSF1R at 10 uM using poly[Glu:Tyr] (4:1) as substrate after 120 mins in presence of 10 uM [gamma-33P]-ATP by filtration method relative to control
Summary of the method: (§1)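 Radiometric HotSpot assay measuring substrate phosphorylation directly, with 10 μM ATP. Single-dose screen at 10 μM in duplicate, reported as mean % inhibition from two independent experiments.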

[2] = target: T2, Death-associated protein kinase 1 (Homo sapiens, UniProt P53355); assay: Inhibition of human DAPK1 (1 to 363 residues) at 10 uM using KKLNRTLSFAEPG as substrate after 120 mins in presence of 10 uM [gamma-33P]-ATP by filtration method relative to control; summary of the method: as §1
Target sequence in this assay (P53355 whole entry, looked up, the tested form may be a part): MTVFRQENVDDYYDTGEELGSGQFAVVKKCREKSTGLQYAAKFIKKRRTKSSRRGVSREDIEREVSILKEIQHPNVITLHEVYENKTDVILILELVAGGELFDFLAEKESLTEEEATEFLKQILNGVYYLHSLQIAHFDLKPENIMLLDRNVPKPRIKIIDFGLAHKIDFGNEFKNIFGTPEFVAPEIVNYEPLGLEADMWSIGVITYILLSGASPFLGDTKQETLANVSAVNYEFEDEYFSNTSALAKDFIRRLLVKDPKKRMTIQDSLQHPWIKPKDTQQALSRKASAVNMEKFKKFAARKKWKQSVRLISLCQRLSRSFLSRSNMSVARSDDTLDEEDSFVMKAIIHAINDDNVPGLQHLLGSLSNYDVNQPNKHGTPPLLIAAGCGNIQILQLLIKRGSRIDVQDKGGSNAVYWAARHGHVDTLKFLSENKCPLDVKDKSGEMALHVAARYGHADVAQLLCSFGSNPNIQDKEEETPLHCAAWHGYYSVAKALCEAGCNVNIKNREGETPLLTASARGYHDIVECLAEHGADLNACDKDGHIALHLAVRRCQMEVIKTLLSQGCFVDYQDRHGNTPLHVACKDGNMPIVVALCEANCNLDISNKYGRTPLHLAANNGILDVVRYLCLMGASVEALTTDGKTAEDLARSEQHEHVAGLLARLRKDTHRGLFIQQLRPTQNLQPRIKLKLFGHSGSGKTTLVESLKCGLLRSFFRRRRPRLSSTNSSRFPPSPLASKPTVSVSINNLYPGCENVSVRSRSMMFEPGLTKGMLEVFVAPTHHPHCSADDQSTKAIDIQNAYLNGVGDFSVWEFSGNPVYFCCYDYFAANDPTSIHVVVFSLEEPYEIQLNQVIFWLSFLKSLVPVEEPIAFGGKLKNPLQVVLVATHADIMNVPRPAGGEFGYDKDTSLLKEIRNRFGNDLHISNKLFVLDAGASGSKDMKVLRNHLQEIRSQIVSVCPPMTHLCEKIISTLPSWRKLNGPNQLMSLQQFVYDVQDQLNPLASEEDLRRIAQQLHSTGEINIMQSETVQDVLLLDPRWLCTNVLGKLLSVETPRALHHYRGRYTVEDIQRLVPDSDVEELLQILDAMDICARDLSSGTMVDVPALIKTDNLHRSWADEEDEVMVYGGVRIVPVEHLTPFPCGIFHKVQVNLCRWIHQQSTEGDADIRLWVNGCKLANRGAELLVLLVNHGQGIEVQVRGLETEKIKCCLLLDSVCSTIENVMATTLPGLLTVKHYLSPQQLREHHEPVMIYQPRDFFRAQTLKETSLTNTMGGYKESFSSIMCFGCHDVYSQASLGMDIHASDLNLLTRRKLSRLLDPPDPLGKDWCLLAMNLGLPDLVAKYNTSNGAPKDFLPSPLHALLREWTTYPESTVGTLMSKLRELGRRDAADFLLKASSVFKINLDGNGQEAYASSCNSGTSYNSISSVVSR

[3] = Effective permeability of the compound at 50 uM after 4 hrs by PAMPA; assay type: ADME; settings: read-out: Peff
Summary of the method: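 Parallel artificial membrane permeability assay across a BBB-PAMPA lipid membrane, reporting effective permeability (Pe) in 10^-6 cm/sec. […] Pe above 0.4 was taken as highly permeable, and above 10 as highly CNS bioavailable.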

[4] = target: T1, Macrophage colony-stimulating factor 1 receptor; assay: Inhibition of human CSF1R using poly[Glu:Tyr] (4:1) as substrate after 120 mins in presence of 10 uM [gamma-33P]-ATP by filtration method
Summary of the method: (§2)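 Radiometric HotSpot assay with direct measurement of phosphorylated substrate at 10 μM ATP. IC50 was taken from a duplicate 10-dose series, 3-fold dilutions starting at 20 μM, reported as mean.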

[5] = target: T2, Death-associated protein kinase 1; assay: Inhibition of human DAPK1 (1 to 363 residues) using KKLNRTLSFAEPG as substrate after 120 mins in presence of 10 uM [gamma-33P]-ATP by filtration method; summary of the method: as §2
Target sequence in this assay (P53355 whole entry, the tested form may be a part): as the sequence (P53355 whole entry, looked up, the tested form may be a part) above

[6] = target: T2, Death-associated protein kinase 1; assay: Inhibition of human DAPK1 (1 to 363 residues) at 20 uM using KKLNRTLSFAEPG as substrate after 120 mins in presence of 10 uM [gamma-33P]-ATP by filtration method relative to control
Summary of the method: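 Radiometric HotSpot kinase assay with 10 μM ATP. Compound tested at a single 20 μM concentration, reported as mean % inhibition from two independent experiments.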
Target sequence in this assay (P53355 whole entry, looked up, the tested form may be a part): as above

[7] = target: T2, Death-associated protein kinase 1; assay: Inhibition of DAPK1 in HEK293 tau-BiFC cells assessed as reduction in forskolin-induced tau aggregation at 50 uM after 48 hrs by Hoechst staining based HCS analysis; assay type: cell-based
Summary of the method: (§3)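 HEK293 cells expressing tau-BiFC were exposed to compounds at 50, 10 and 1 μM with forskolin (30 μM) as the tau aggregation activator for 48 h. BiFC fluorescence intensity was quantified as the read-out. Data are mean ± SD.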
Target sequence in this assay (P53355 whole entry, looked up, the tested form may be a part): as above

[8] = target: T2, Death-associated protein kinase 1; assay: Inhibition of DAPK1 in HEK293 tau-BiFC cells assessed as reduction in forskolin-induced tau aggregation at 10 uM after 48 hrs by Hoechst staining based HCS analysis; assay type: cell-based; summary of the method: as §3
Target sequence in this assay (P53355 whole entry, looked up, the tested form may be a part): as above

[9] = system: BV-2; assay: Anti-neuroinflammatory activity in mouse BV2 cells assessed as inhibition of LPS-stimulated NO production at 10 uM preincubated for 1 hr followed by LPS stimulation for 23 hrs by Griess reagent based assay relative to control; assay type: functional
Summary of the method: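 Mouse BV-2 microglia were stimulated with LPS, with or without compound at 10 μM, and NO production was measured. Values are means ± SD of five independent experiments.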

T1 sequence (P07333 whole entry): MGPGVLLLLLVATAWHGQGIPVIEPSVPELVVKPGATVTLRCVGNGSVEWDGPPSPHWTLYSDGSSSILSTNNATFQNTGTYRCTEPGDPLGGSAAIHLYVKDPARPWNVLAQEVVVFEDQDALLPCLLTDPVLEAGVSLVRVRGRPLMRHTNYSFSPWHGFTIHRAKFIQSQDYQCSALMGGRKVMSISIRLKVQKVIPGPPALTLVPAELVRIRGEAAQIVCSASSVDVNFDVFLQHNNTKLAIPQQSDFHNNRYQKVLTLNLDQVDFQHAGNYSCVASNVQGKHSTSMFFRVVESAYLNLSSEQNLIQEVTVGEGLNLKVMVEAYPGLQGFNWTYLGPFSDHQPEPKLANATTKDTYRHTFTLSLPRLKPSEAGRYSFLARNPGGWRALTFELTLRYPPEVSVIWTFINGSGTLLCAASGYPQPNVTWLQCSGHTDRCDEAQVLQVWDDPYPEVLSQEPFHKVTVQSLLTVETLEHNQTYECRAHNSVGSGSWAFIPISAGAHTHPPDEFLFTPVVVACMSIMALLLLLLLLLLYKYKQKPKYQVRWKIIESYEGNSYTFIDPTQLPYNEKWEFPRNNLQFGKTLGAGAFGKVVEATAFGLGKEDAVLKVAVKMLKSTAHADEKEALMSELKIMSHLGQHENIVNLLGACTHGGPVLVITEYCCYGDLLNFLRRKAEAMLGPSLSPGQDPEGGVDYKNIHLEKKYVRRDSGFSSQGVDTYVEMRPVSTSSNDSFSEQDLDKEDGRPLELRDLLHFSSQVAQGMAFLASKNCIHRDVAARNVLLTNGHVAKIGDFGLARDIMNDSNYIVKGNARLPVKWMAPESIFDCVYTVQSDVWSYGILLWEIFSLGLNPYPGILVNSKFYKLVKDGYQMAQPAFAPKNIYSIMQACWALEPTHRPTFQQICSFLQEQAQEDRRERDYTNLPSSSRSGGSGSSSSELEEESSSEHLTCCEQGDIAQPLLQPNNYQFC

Row | inhibition [1] [%] | IC50 [4] [nM] | Compound | inhibition [2] [%] | further results
1 | 95.3 | 120 | COc1ccc(Oc2nc(Nc3ccc(N4CCOCC4)cc3)ncc2NC(=O)c2cc(OC)cc(OC)c2)cc1 | – | IC50 [5]: 2770 nM; inhibition [6]: 66%; inhibition [7]: Active; inhibition [8]: inactive; inhibition [9]: inactive
2 | 76 | 1720 | COc1ccc(Oc2nc(Nc3ccc(N4CCCCC4)nc3)ncc2NC(=O)c2cc(OC)cc(OC)c2)cc1 | 67.3 | IC50 [5]: 2690 nM; inhibition [7]: Active

Continued, compound first:

Row | Compound | inhibition [1] [%] | IC50 [4] [nM] | inhibition [2] [%] | further results
3 | COc1ccc(Oc2nc(Nc3ccc(N4CCOCC4)nc3)ncc2NC(N)=O)cc1 | 35.4 | – | 19.7 | –
4 | CC(=O)[C@H]1CC[C@H]2[C@@H]3CCC4=CC(=O)CC[C@]4(C)[C@H]3CC[C@]12C [PROGESTERONE] | – | – | – | Papp at 4 h, 50 µM [3]: 33.3 ×10⁻⁶ cm/s
5 | COc1ccc(Oc2nc(Nc3ccc(N4CCOCC4)cc3)ncc2NC(N)=O)cc1 | 65 | 4420 | – | inhibition [6]: 10.8%
6 | COc1ccc(Oc2nc(Nc3ccc(F)cc3)ncc2NC(N)=O)cc1 | 21 | – | 17.1 | –
7 | COc1ccc(Oc2nc(Nc3ccc(N4CCCCC4)nc3)ncc2NC(N)=O)cc1 | 28.4 | – | 31.7 | –
